Results as given in ChEMBL document CHEMBL3244248, “Substituted 3-amino-1,1-diaryl-2-propanols as potential antidepressant agents” (J Med Chem, 1979).
Activity calls are given as the source filed them. The calls are words filed in the database; no cut-off is given here.

How the values were obtained:
Mus musculus [1] = assay: Antidepressant activity against reserpine-induced hypothermia CFLP mouse model assessed as change in esophageal temperature at 10 mg/kg, po treated before 2 to 24 hrs of reserpine challenge; assay type: functional, organism-based; design: dose 10 mg/kg
Summary of the method: (§1)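 Male CFLP mice (18–23 g), two groups of five, received oral compound or vehicle 24, 18 and 2 h before iv reserpine base (1 mg/kg). Esophageal temperature was read before reserpine and at 2, 4 and 6 h. Test-minus-control mean differences at the three times were summed and corrected for the 0 h difference, giving Δ6 (°C).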

[2] = Anticholinergic effect in sc dosed CFLP mouse assessed as inhibition of pilocarpine-induced salivation; assay type: organism-based; conditions: in vivo
Summary of the method: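 Male CFLP mice (18–23 g), groups of eight. Vehicle or drug was given sc 20 min before urethane anaesthesia (1.8 g/kg sc), and pilocarpine (2 mg/kg sc) followed 10 min later. Salivation areas on chromatography paper were measured by planimeter every 5 min for 35 min. Percentage change from control was regressed against log dose to give an ED50 with fiducial limits.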

Ileum = assay: Anticholinergic effect in guinea pig ileum assessed as inhibition of acetylcholine-induced contraction; assay type: tissue-based; conditions: Cavia porcellus, read-out: pA2 (converted)
Summary of the method: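 Guinea pig ileum contracted by acetylcholine. ED50 values were generated from a dose–response fit, p = D^E/(D^E + K^E), and converted to pA2. pA2 is the negative log10 of the molar antagonist concentration that reduces the effect of two equal acetylcholine doses to that of a single dose.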

Mus musculus [3] = assay: Antidepressant activity against reserpine-induced hypothermia CFLP mouse model assessed as change in esophageal temperature at 5 mg/kg, po treated before 2 to 24 hrs of reserpine challenge; assay type: functional, organism-based; design: dose 5 mg/kg; summary of the method: as §1
Mus musculus [4] = organism: Mus musculus; assay: Anticholinergic effect in CFLP mouse assessed as mydriasis; conditions: in vivo
Mus musculus [5] = assay: Antidepressant activity against reserpine-induced hypothermia CFLP mouse model assessed as change in esophageal temperature at 30 mg/kg, po treated before 2 to 24 hrs of reserpine challenge; assay type: functional, organism-based; design: dose 30 mg/kg; summary of the method: as §1
Mus musculus [6] = assay: Antidepressant activity against reserpine-induced hypothermia CFLP mouse model assessed as change in esophageal temperature at 6 mg/kg, po treated before 2 to 24 hrs of reserpine challenge; assay type: functional, organism-based; design: dose 6 mg/kg; summary of the method: as §1
Mus musculus [7] = assay: Antidepressant activity against reserpine-induced hypothermia CFLP mouse model assessed as change in esophageal temperature < 5 degC at 30 mg/kg, po treated before 2 to 24 hrs of reserpine challenge
Mus musculus [8] = assay: Antidepressant activity against reserpine-induced hypothermia CFLP mouse model assessed as change in esophageal temperature at 100 mg/kg, po treated before 2 to 24 hrs of reserpine challenge; assay type: functional, organism-based; design: dose 100 mg/kg; summary of the method: as §1
Mus musculus [9] = assay: Antidepressant activity against reserpine-induced hypothermia CFLP mouse model assessed as change in esophageal temperature at 20 mg/kg, po treated before 2 to 24 hrs of reserpine challenge; assay type: functional, organism-based; design: dose 20 mg/kg; summary of the method: as §1
Mus musculus [10] = assay: Antidepressant activity against reserpine-induced hypothermia CFLP mouse model assessed as change in esophageal temperature < 5 degC at 100 mg/kg, po treated before 2 to 24 hrs of reserpine challenge; assay type: functional, organism-based; design: dose 100 mg/kg; summary of the method: as §1
[11] = Inhibition of radiolabeled noradrenaline uptake in whole rat brain synaptosome; assay type: functional, tissue-based
[12] = Inhibition of radiolabeled 5-hydroxytryptamine uptake in whole rat brain synaptosome; assay type: functional, tissue-based
[13] = Inhibition of radiolabeled dopamine uptake in whole rat brain synaptosome; assay type: functional, tissue-based
Brain = assay: In vivo inhibition of hydroxytryptamine-induced depletion of rat brain noradrenaline; assay type: functional
Rattus norvegicus = assay: Toxicity in substantia nigra lesioned rat assessed as turning behaviour up to 50 mg/kg, po; assay type: organism-based; design: dose 50 mg/kg, route oral; conditions: in vivo
Summary of the method: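 Rats with a unilateral substantia nigra lesion, dosed orally at up to 50 mg/kg, and observed for turning.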

Mus musculus [14] = assay: Toxicity in mouse assessed as CNS stimulation up to 8 mg/kg, po; assay type: organism-based, Central nervous system; design: dose 8 mg/kg, route oral; conditions: in vivo
Mus musculus [15] = assay: Antidepressant activity against reserpine-induced hypothermia CFLP mouse model assessed as change in esophageal temperature at 1 mg/kg, po treated before 2 to 24 hrs of reserpine challenge; assay type: functional, organism-based; design: dose 1 mg/kg; summary of the method: as §1
Mus musculus [16] = assay: Antidepressant activity against reserpine-induced hypothermia CFLP mouse model assessed as change in esophageal temperature at 3 mg/kg, po treated before 2 to 24 hrs of reserpine challenge; assay type: functional, organism-based; design: dose 3 mg/kg; summary of the method: as §1
Mus musculus [17] = assay: Antidepressant activity against reserpine-induced hypothermia CFLP mouse model assessed as change in esophageal temperature at 16 mg/kg, po treated before 2 to 24 hrs of reserpine challenge; assay type: functional, organism-based; design: dose 16 mg/kg; summary of the method: as §1
Mus musculus [18] = assay: Antidepressant activity against reserpine-induced hypothermia CFLP mouse model assessed as change in esophageal temperature at 4 mg/kg, po treated before 2 to 24 hrs of reserpine challenge; assay type: functional, organism-based; design: dose 4 mg/kg; summary of the method: as §1
Mus musculus [19] = assay: Antidepressant activity against reserpine-induced hypothermia CFLP mouse model assessed as change in esophageal temperature at 60 mg/kg, po treated before 2 to 24 hrs of reserpine challenge; assay type: functional, organism-based; design: dose 60 mg/kg; summary of the method: as §1

CN(C)CC(OC(=O)c1ccccc1)C(c1ccccc1)c1cccc(Cl)c1 (stereo unspecified)
deltaT (Mus musculus [1]): 5.2 °C

CN(C)CC(O)C(c1ccccc1)c1ccc(F)cc1 (stereo unspecified)
ED50 [2]: > 100 mg/kg
Kb (Ileum): 15.8 µM
deltaT (Mus musculus [3]): 5.8 °C
ED50 (Mus musculus [4]): 26 mg/kg

CN(C)CC(O)C(O)(c1ccccc1)c1ccccc1 (stereo unspecified)
deltaT (Mus musculus [5]): 5.5 °C

Cc1ccccc1C(c1ccccc1)C(O)CN(C)C (stereo unspecified)
deltaT (Mus musculus [1]): 10.4 °C

CN(C)CC(O)C(Cc1ccccc1)c1ccccc1 (stereo unspecified)
deltaT (Mus musculus [5]): 8.6 °C

CNCC(O)C(c1ccccc1)c1ccccc1.Cl (stereo unspecified)
ED50 [2]: 40 mg/kg
Kb (Ileum): 10 µM
deltaT (Mus musculus [6]): 6.1 °C
ED50 (Mus musculus [4]): 144 mg/kg

CN(C)CC(O)(c1ccccc1)C(c1ccccc1)c1ccccc1 (stereo unspecified)
Activity (Mus musculus [7]): inactive

COc1ccc(C(c2ccccc2)C(O)CN(C)C)cc1 (stereo unspecified)
deltaT (Mus musculus [1]): 5.9 °C

CN(C)CC(O)C(CCc1ccccc1)c1ccccc1 (stereo unspecified)
deltaT (Mus musculus [8]): 7.4 °C

CCN(CC)CC(O)C(c1ccccc1)c1ccccc1 (stereo unspecified)
deltaT (Mus musculus [1]): 5 °C

CN(C)CCCN1c2ccccc2CCc2ccccc21 [IMIPRAMINE]
deltaT (Mus musculus [9]): 6.8 °C
ED50 [2]: 3.3 mg/kg
Kb (Ileum): 0.00126 µM
ED50 (Mus musculus [4]): 20 mg/kg

CN(C)CC(O)C(c1ccccc1)C1CCCCC1 (stereo in doubt; 39a)
Activity (Mus musculus [10]): inactive

CN(Cc1ccccc1)CC(O)C(c1ccccc1)c1ccc(F)cc1 (stereo unspecified)
deltaT (Mus musculus [1]): 7.3 °C

COC(c1ccccc1)(c1ccccc1)C(O)CN(C)C (stereo unspecified)
deltaT (Mus musculus [8]): 6.9 °C

CN(CCCO)CC(O)C(c1ccccc1)c1ccccc1 (stereo unspecified)
deltaT (Mus musculus [5]): 12.4 °C

Br.CN(C)C[C@H](O)C(c1ccccc1)c1ccccc1
ED50 [2]: 63 mg/kg
Kb (Ileum): 3.16 µM
ED50 (Mus musculus [4]): 26 mg/kg

CNCC(O)C(c1ccccc1)c1ccc(Cl)cc1 (stereo unspecified)
deltaT (Mus musculus [1]): 8.8 °C

NCC(O)C(c1ccccc1)c1ccccc1 (stereo unspecified)
Activity (Mus musculus [10]): inactive

CCN(C)CC(O)C(c1ccccc1)c1ccccc1.Cl (stereo unspecified)
ED50 [2]: 43 mg/kg
Kb (Ileum): 50.1 µM
Activity (Mus musculus [3]): inactive
deltaT (Mus musculus [1]): 10.2 °C
ED50 (Mus musculus [4]): 36 mg/kg

CN(C)CC(O)C(c1ccccc1)c1cccc(Cl)c1.Cl (stereo unspecified)
ED50 [2]: 33 mg/kg
Kb (Ileum): 15.8 µM
IC50 [11]: 1.2 µM
IC50 [12]: 9.8 µM
IC50 [13]: 8.9 µM
ED50 (Brain): 30 mg/kg
Activity (Rattus norvegicus): Non-toxic
Activity (Mus musculus [14]): Toxic
deltaT (Mus musculus [15]): 5.3 °C
ED50 (Mus musculus [4]): 42 mg/kg

CN(C)CC(O)C(c1ccccc1)c1ccccc1Cl.Cl (stereo unspecified)
ED50 [2]: 24 mg/kg
Kb (Ileum): 6.31 µM
deltaT (Mus musculus [15]): 6.6 °C
ED50 (Mus musculus [4]): 29 mg/kg

OC(CN1CCCCC1)C(c1ccccc1)c1ccccc1 (stereo unspecified)
deltaT (Mus musculus [8]): 9.9 °C

CNCC(C)(O)C(c1ccccc1)c1ccccc1 (stereo unspecified)
deltaT (Mus musculus [5]): 8.9 °C

CN(C)CC(O)C(O)(c1ccccc1)c1ccc(F)cc1 (stereo unspecified)
deltaT (Mus musculus [1]): 7.5 °C

CN(C)CC(O)C(c1ccccc1)c1cccc(Br)c1.Cl (stereo unspecified)
Activity (Mus musculus [16]): inactive
ED50 [2]: > 100 mg/kg
Kb (Ileum): 7.94 µM
deltaT (Mus musculus [3]): 12.4 °C
ED50 (Mus musculus [4]): 49 mg/kg

CN1CCN(CC(O)C(c2ccccc2)c2ccccc2)CC1 (stereo unspecified)
deltaT (Mus musculus [5]): 6.3 °C

CNCC(O)C(c1ccccc1)c1ccccc1Cl (stereo unspecified)
deltaT (Mus musculus [3]): 8.6 °C

OC(CNCc1ccccc1)C(c1ccccc1)c1ccccc1 (stereo unspecified)
Activity (Mus musculus [10]): inactive

CN(C)CC(O)C(c1ccccc1)c1ccc(Cl)cc1.O=C(O)CCC(=O)O (stereo unspecified)
ED50 [2]: 71 mg/kg
Kb (Ileum): 7.94 µM
deltaT (Mus musculus [17]): 6.3 °C
ED50 (Mus musculus [4]): 40 mg/kg

CC(=O)OC(CN(C)C)C(c1ccccc1)c1ccccc1 (stereo unspecified)
Activity (Mus musculus [18]): inactive
deltaT (Mus musculus [3]): 10.2 °C

Cc1ccc(C(c2ccccc2)C(O)CN(C)C)cc1 (stereo unspecified)
Activity (Mus musculus [10]): inactive

CN(C)CC(O)C(c1ccc(F)cc1)c1ccc(F)cc1 (stereo unspecified)
deltaT (Mus musculus [1]): 7.8 °C

CN(Cc1ccccc1)CC(O)C(c1ccccc1)c1ccccc1 (stereo unspecified)
deltaT (Mus musculus [1]): 6.1 °C

Br.CN(C)C[C@@H](O)C(c1ccccc1)c1ccccc1
ED50 [2]: 51 mg/kg
Kb (Ileum): 7.94 µM
ED50 (Mus musculus [4]): 46 mg/kg

OC(CN1CCOCC1)C(c1ccccc1)c1ccccc1 (stereo unspecified)
deltaT (Mus musculus [8]): 11 °C

CN(C)CC(O)C(c1ccccc1)C1CCCCC1 (stereo in doubt; 39b)
Activity (Mus musculus [10]): inactive

CN(C)CC(O)C(c1ccccc1)c1cc(Cl)cc(Cl)c1 (stereo unspecified)
deltaT (Mus musculus [16]): 6.2 °C

CN(C)CC(O)C(c1ccccc1)c1cccc(C(F)(F)F)c1.Cl (stereo unspecified)
Kb (Ileum): 1.58 µM
deltaT (Mus musculus [3]): 9 °C
ED50 (Mus musculus [4]): 26 mg/kg

CC(O)(CN)C(c1ccccc1)c1ccccc1 (stereo unspecified)
Activity (Mus musculus [10]): inactive

CNCC(O)C(c1ccccc1)c1ccc(C)cc1 (stereo unspecified)
deltaT (Mus musculus [8]): 5.4 °C
Activity (Mus musculus [7]): inactive

CN(C)CC(O)C(c1ccccc1)c1cccs1 (stereo unspecified)
deltaT (Mus musculus [19]): 8.4 °C

CN(C)CC(O)C(c1ccccc1)c1ccc(Cl)c(Cl)c1 (stereo unspecified)
deltaT (Mus musculus [1]): 7.2 °C

Br.CN(C)CC(O)C(c1ccccc1)c1ccccc1 (stereo unspecified)
ED50 [2]: 36 mg/kg
Kb (Ileum): 6.31 µM
deltaT (Mus musculus [3]): 5.3 °C
ED50 (Mus musculus [4]): 53 mg/kg
